Screening data deposited in PubChem by The Scripps Research Institute Molecular Screening Center.
OX1R antag-1 = blocks the human orexin 1 receptor | O43613 | CHO/OX1R cells, Fluo-8 calcium fluorescence, orexin A | inhibition, % at 5 µM | 330,000 compounds, 0.43% hits | AID 434989;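 active = inhibition above its plate's threshold, mean inhibition of all tested compounds on the plate plus 3 SD, cut at about 37% in these data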;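 note: 0% = orexin A challenge wells and 100% = SB-334867-A antagonist wells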
OX1R antag-2 = antagonists of human orexin 1 receptor (OX1R). O43613. OX1R-expressing cells, FRET antagonist read-out. inhibition, % at 6.6 µM. 330,000 compounds, 1.8% hits; in the data active = inhibition mostly above about 38%, no sharp cut-off; inactive = mostly below about 40%;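 note: 0% = agonist challenge alone and 100% = reference antagonist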
CHO parental Ca = counter-screen for OX1R antagonists: effect in parental CHO cells. 330,000 compounds, 0.63% hits. parental CHO-K1, ATP-induced calcium, Fluo-8 fluorescence. inhibition, % at 5.6 µM;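 active = inhibition above that plate's mean sample inhibition plus 3 SD, cut at about 26% in these data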;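 note: 0% = ATP-challenged DMSO wells and 100% = DMSO wells without ATP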
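Test system: untransfected parental CHO cell line; also added: ATP stimulus; dosing: 5.6 µM, single dose; signal: calcium-sensitive Fluo-8 fluorescence; measure: percent inhibition of ATP-evoked calcium rise, normalized to controls; benchmarks: low control ATP plus DMSO, high control DMSO only; replication: one well per compound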
GPR7 antag = human neuropeptides B/W receptor 1 antagonism | P48145 | GPR7-expressing cells, fluorescence antagonist assay | inhibition, % at 4.4 µM | 290,000 compounds, 1.1% hits | AID 1861; in the data active = inhibition above about 16%, passing the limit was not always enough;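 note: cells stimulated with the agonist NPW; 0% = agonist with vehicle and 100% = vehicle without agonist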
Target sequence (P48145 whole entry, looked up): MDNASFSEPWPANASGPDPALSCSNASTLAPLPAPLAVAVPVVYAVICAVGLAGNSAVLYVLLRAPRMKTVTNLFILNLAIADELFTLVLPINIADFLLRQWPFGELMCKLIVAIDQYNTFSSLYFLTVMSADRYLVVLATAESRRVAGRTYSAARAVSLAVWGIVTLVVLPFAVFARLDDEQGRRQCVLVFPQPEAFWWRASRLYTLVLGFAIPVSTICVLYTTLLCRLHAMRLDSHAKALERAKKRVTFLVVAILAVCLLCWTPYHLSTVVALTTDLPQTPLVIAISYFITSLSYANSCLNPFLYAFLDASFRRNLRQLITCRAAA
TRPN1 ag = activates the zebrafish TRPN1 channel; HEK293 zebrafish TRPN1-YFP, Fluo-8 calcium fluorescence; 100% = response to 87 µM carbachol; activation, % at 3 µM; 220,000 compounds, 0.18% hits; AID 1424;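 active = activation above its plate's cutoff, the mean activation of test wells on that plate plus 3 SD, cut at about 19% in these data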;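 note: 0% = DMSO alone and 100% = 87 µM carbachol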
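Material – zebrafish TRPN1-YFP in HEK293 cells · Doses – 3 µM single point · Schedule – dye 1 h 37 °C plus 30 min RT · Signal – Fluo-8 calcium fluorescence, excitation 470-495 nm, emission 515-575 nm · Read-out – % activation versus carbachol response · Control set – carbachol high, DMSO low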
TRPML3 agonist = activates the human TRPML3 channel; Q8TDD5; HEK293 TRPML3-YFP, Fluo-8 calcium fluorescence; 100% = the carbachol control signal; activation, % at 3 µM; 220,000 compounds, 0.29% hits; AID 1448;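 active = activation above its plate's cutoff, the mean activation of the plate's test wells plus 3 SD, cut at about 12% in these data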;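 note: 0% = DMSO only wells and 100% = carbachol wells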
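Material: TRPML3-YFP stable HEK293 cells | Dosing: One concentration, 3 µM nominal, 0.3% DMSO | Timing: 125 s total fluorescence read per well | Technique: Fluo-8 calcium dye fluorescence, ex 470-495, em 515-575 nm | Measure: Percent activation from peak-to-basal fluorescence ratio, scaled between DMSO and carbachol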
The depositor's hits bear a star; . = not tested or not shown; + = active, no number. Most compounds without a hit are left out; they make up all but 3.2% or so of the library.

SMILES	OX1R antag-1	OX1R antag-2	CHO parental Ca	GPR7 antag	TRPN1 ag	TRPML3 agonist
CC(=O)c1ccc(NC(=O)CN2C(=O)NC(C)(C3CCCCC3)C2=O)cc1 (centres undefined)	-7	3	9	.	.	.
CC[n+]1c(C)cc(C)n1-c1ccccc1	1	10	5	5	1	1
CC1(C)Cc2c(cnn2-c2cccc(F)c2)C(NC(=O)CCc2cnccn2)C1 (centres undefined)	-21	3	-13	-7	.	.
COc1ccc(-c2ccc(/C=C3/C(=N)N4C=CSC4=NC3=O)o2)c([N+](=O)[O-])c1	13	64*	-3	-17	0	1
Fc1ccccc1/C=C/c1ccc2ccccc2n1	-21	72*	-26	-15	0	1
CC(C)(C)NS(=O)(=O)c1ccc(CCC(=O)Nc2cc(Cl)ccc2Oc2ccccc2)cc1	65*	81*	43*	8	0	0
Cc1sc2ncnc(NCc3cccs3)c2c1C	3	28	36*	-11	6	2
CCN1CCN(c2ccc(S(=O)(=O)N3CCCCC3)cc2NC(=O)Cc2ccc(Cl)c(Cl)c2)CC1	45	19	74*	.	.	.
CCN(CCCNS(=O)(=O)c1ccc2c(c1)oc(=O)n2C)c1cccc(C)c1	-7	12	0	17*	0	0
CN(Cc1ccccc1)C(=O)COC(=O)c1cc2ccccc2oc1=O	-16	28*	-20	.	.	.
O=C(/C=C/c1cccc(C(F)(F)F)c1)Nc1cccc(C(F)(F)F)c1	31	36*	-5	-6	3	2
COc1ccc(Cl)cc1S(=O)(=O)N1CCCC(C(=O)N2CCOCC2)C1 (centres undefined)	-2	21	-7	15	.	.
CCN(CC)CCCN1C(=O)C(=O)/C(=C(/O)c2ccc(C)cc2)C1c1ccccn1 (centres undefined)	-24	76	2	-7	1	1
CSc1ccc(/C=C(\C(=O)O)c2ccc(S(=O)(=O)N3CCCC3)s2)cc1	-2	16	-11	.	.	.
COc1cccc(C2CC(c3ccccc3Cl)n3nc(N)nc3N2)c1 (centres undefined)	0	14	-5	6	0	0
COCCCNC(=O)CCN1N=C(c2ccccc2)CCC1=O	-3	9	6	-1	.	.
Cc1ccccc1N=Nc1ccc(O)c2ncccc12	26	13	44	-2	1	1
Brc1ccc(CSc2nnc(-c3ccccn3)n2Cc2ccco2)cc1	13	10	-7	18*	-2	0
O=C(COc1cccc2ccccc12)Nc1ccc(Cl)cc1C(=O)O	-6	40	-10	-3	.	.
O=C1CC2(CCN(C(=O)c3cccc(Br)c3)CC2)Oc2ccccc21	-24	20	-22	.	.	.
CC1=CC(C)(C)Nc2ccc(OC(=O)c3ccco3)cc21	2	51*	-11	-5	3	2
CC1=CSC2=NS(=O)(=O)CCN12	-8	18	-12	-6	0	0
C(=C\c1ccc2ccccc2n1)/c1ccccc1	-15	-1	-28	-5	-1	0
Cc1ccc(-c2nc3ccccc3[nH]2)cc1NC(=O)c1ccco1	-36	18	-33	3	0	0
O=C1N=C(N2CCOCC2)S/C1=C\c1cccs1	-5	41	-3	8	0	1
SMILES	OX1R antag-1	OX1R antag-2	CHO parental Ca	GPR7 antag	TRPN1 ag	TRPML3 agonist
NS(=O)(=O)c1cccc(NC(=O)CN2CCc3ccccc32)c1	7	12	14	-3	-1	0
COc1ccc(NS(=O)(=O)c2csc(C(N)=O)c2)cc1	-12	0	-4	8	.	.
O=C(CCN1C(=O)c2cccc3cccc(c23)C1=O)NCc1cccnc1	-28	47*	-5	-2	-1	1
Cc1ccc(S(=O)(=O)c2cc3c(=O)n4ccccc4nc3n(CC3CCCO3)c2=N)cc1 (centres undefined)	.	.	.	-22	-1	1
Cc1ccc(NC(=O)C2CC(=O)Nc3nncn32)cc1 (centres undefined)	0	7	-1	-20	0	0
CCC1(C)Cc2c(sc(NC(=S)NC(=O)c3ccccc3)c2C#N)CO1 (centres undefined)	3	12	2	-4	1	1
CCC(C)(C(=O)NC1CCCCC1)N(C(=O)c1ccccn1)c1ccccc1 (centres undefined)	-34	23	-17	3	0	0
O=C(c1c[nH]c2ccccc12)N1CCN(Cc2ccccc2)CC1	-3	14	-10	18*	2	0
CN(C)CCN(C(=O)/C=C/c1cccs1)c1nc2c(F)cc(F)cc2s1	-17	12	-13	-4	3	1
O=C(Nc1ccccc1C(=O)OCC(=O)N1CCc2ccccc2C1)c1ccco1	27	80*	-25	3	0	-1
O=C(CSCC(=O)Nc1ccc2ccccc2c1)NCc1ccccc1	-18	17	-7	-8	0	0
COc1ccc(NC(=O)c2ccc3[nH]c(C)c(C)c3c2)cc1	.	.	.	10	.	.
CCC(C)(C(=O)NC1CCCC1)N(C(=O)CNC(C)=O)c1ccccc1 (centres undefined)	-25	16	-28	19*	0	1
NC(=O)c1c(NC(=O)c2ccncc2)sc2c1CCCCCC2	-12	19	-6	-5	.	.
N#CC1=C(N)NC(SCC(=O)c2ccc(Cl)cc2)=C(C#N)C12CCCC2	53*	21	26	3	3	1
COc1ccc2c(c1OC)C(=O)N1C(C(=O)O)Cc3c([nH]c4ccccc34)C21 (centres undefined)	-9	75*	-23	6	0	1
CC(C)c1nc2c(c(=O)c3ccccc3n2C)c(=O)n1CCc1ccccc1	-17	19	-32	-20	21*	9
O=C(CNc1ccccc1)N/N=C/c1ccc([N+](=O)[O-])o1	-6	51*	-6	5	2	1
COc1ccc(NC(=S)Nc2ccc3nc(C)c(C)nc3c2)cc1	-18	30	-11	0	0	0
CC(C)CCNC(=O)C1CC(c2ccc(C(F)(F)F)cc2)=NO1 (centres undefined)	-4	53	52*	.	.	.
CNC(=O)C(=O)NCC1OCCN1S(=O)(=O)c1ccc([N+](=O)[O-])cc1 (centres undefined)	-25	72*	-6	0	2	1
Cc1onc(-c2ccccc2)c1C(=O)NNC(=S)NC(=O)c1ccc2c(c1)OCO2	-2	2	15	-15	23*	23*
N=C1/C(=C\c2coc3ccccc3c2=O)C(=O)N=C2SC=CN12	27	12	30*	15	176*	66*
